In ChEMBL document CHEMBL4033712, “Synthesis and biological evaluation of new C-12(α/β)-(N-) sulfamoyl-phenylamino-14-deoxy-andrographolide derivatives as potent anti-cancer agents” (Bioorg Med Chem Lett, 2017):

Experiments:
Type in all cases: functional
UACC-62 = assay: Anticancer activity against human UACC62 cells assessed as cell growth at 10 uM after 48 hrs by sulforhodamine B assay relative to control; settings: UACC-62, 48 h, read-out: Activity
Summary of the method: (§1)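 NCI-60 single-dose screen: compound added at 10 µM, cultures incubated 48 h. End point by sulforhodamine B protein-binding dye. Value reported as percent growth of treated cells relative to untreated control cells.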

HL-60(TB) = assay: Anticancer activity against human HL-60(TB) cells assessed as cell growth at 10 uM after 48 hrs by sulforhodamine B assay relative to control; settings: HL-60, 48 h, read-out: Activity
Summary of the method: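 NCI-60 human tumour panel single-dose screen: cells exposed to 10 µM compound for 48 h. Growth end point read with sulforhodamine B protein-binding dye. Expressed as percent growth of treated cells versus untreated control cells.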

EKVX = assay: Anticancer activity against human EKVX cells assessed as cell growth at 10 uM after 48 hrs by sulforhodamine B assay relative to control; settings: read-out: Activity
Summary of the method: (§2)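 Single-dose NCI-60 panel screen: compound added at 10 µM and the culture incubated 48 h. The end point was read by protein staining with sulforhodamine B. The value is percent growth of treated cells relative to untreated control cells, reported as a mean graph across the panel.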

LOX IMVI = assay: Anticancer activity against human LOXIMVI cells assessed as cell growth at 10 uM after 48 hrs by sulforhodamine B assay relative to control; settings: read-out: Activity; summary of the method: as §2
SF-295 = assay: Anticancer activity against human SF295 cells assessed as cell growth at 10 uM after 48 hrs by sulforhodamine B assay relative to control; settings: SF-295, 48 h, read-out: Activity; summary of the method: as §2
RPMI-8226 = assay: Anticancer activity against human RPMI8226 cells assessed as cell growth at 10 uM after 48 hrs by sulforhodamine B assay relative to control; settings: RPMI-8226, 48 h, read-out: Activity; summary of the method: as §2
HOP-62 = assay: Anticancer activity against human HOP62 cells assessed as cell growth at 10 uM after 48 hrs by sulforhodamine B assay relative to control; settings: HOP-62, 48 h, read-out: Activity; summary of the method: as §2
Malme-3M = assay: Anticancer activity against human MALME-3M cells assessed as cell growth at 10 uM after 48 hrs by sulforhodamine B assay relative to control; settings: read-out: Activity; summary of the method: as §2
HCT-116 = assay: Anticancer activity against human HCT116 cells assessed as cell growth at 10 uM after 48 hrs by sulforhodamine B assay relative to control; settings: HCT-116, 48 h, read-out: Activity; summary of the method: as §2
A498 = assay: Anticancer activity against human A498 cells assessed as cell growth at 10 uM after 48 hrs by sulforhodamine B assay relative to control; settings: A498, 48 h, read-out: Activity; summary of the method: as §2
KM12 = assay: Anticancer activity against human KM12 cells assessed as cell growth at 10 uM after 48 hrs by sulforhodamine B assay relative to control; settings: KM12, 48 h, read-out: Activity; summary of the method: as §2
MOLT-4 = assay: Anticancer activity against human MOLT4 cells assessed as cell growth at 10 uM after 48 hrs by sulforhodamine B assay relative to control; settings: MOLT-4, 48 h, read-out: Activity; summary of the method: as §2
Hs-578T [1] = assay: Anticancer activity against human Hs 578T cells assessed as cell growth at 10 uM after 48 hrs by sulforhodamine B assay relative to control; settings: read-out: Activity; summary of the method: as §2
RXF 393 = assay: Anticancer activity against human RXF393 cells assessed as cell growth at 10 uM after 48 hrs by sulforhodamine B assay relative to control; settings: RXF 393, 48 h, read-out: Activity; summary of the method: as §2
IGROV-1 = assay: Anticancer activity against human IGROV1 cells assessed as cell growth at 10 uM after 48 hrs by sulforhodamine B assay relative to control; settings: IGROV-1, 48 h, read-out: Activity; summary of the method: as §2
Hs-578T [2] = assay: Growth inhibition of human Hs 578T cells incubated for 48 hrs by sulforhodamine B assay
Summary of the method: (§3)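 NCI-60 five-dose screen at 0.01, 0.1, 1, 10 and 100 µM, 48 h incubation, sulforhodamine B end point. GI50 (50% decrease in net growth), TGI (total growth inhibition) and LC50 (net 50% loss of initial cells) taken from log concentration versus % growth inhibition curves.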

OVCAR-4 = assay: Anticancer activity against human OVCAR4 cells assessed as cell growth at 10 uM after 48 hrs by sulforhodamine B assay relative to control; settings: OVCAR-4, 48 h, read-out: Activity; summary of the method: as §2
M14 = assay: Anticancer activity against human M14 cells assessed as cell growth at 10 uM after 48 hrs by sulforhodamine B assay relative to control; settings: M14, 48 h, read-out: Activity; summary of the method: as §2
A549 = assay: Anticancer activity against human A549/ATCC cells assessed as cell growth at 10 uM after 48 hrs by sulforhodamine B assay relative to control; settings: A549, 48 h, read-out: Activity; summary of the method: as §2
OVCAR-5 = assay: Anticancer activity against human OVCAR5 cells assessed as cell growth at 10 uM after 48 hrs by sulforhodamine B assay relative to control; settings: OVCAR-5, 48 h, read-out: Activity; summary of the method: as §2
NCI/ADR-RES = assay: Anticancer activity against human NCI/ADR-RES cells assessed as cell growth at 10 uM after 48 hrs by sulforhodamine B assay relative to control; settings: read-out: Activity; summary of the method: as §2
NCI-H23 = assay: Anticancer activity against human NCI-H23 cells assessed as cell growth at 10 uM after 48 hrs by sulforhodamine B assay relative to control; settings: NCI-H23, 48 h, read-out: Activity; summary of the method: as §2
NCI-H322M = assay: Anticancer activity against human NCI-H322M cells assessed as cell growth at 10 uM after 48 hrs by sulforhodamine B assay relative to control; settings: read-out: Activity; summary of the method: as §2
SNB-75 = assay: Anticancer activity against human SNB75 cells assessed as cell growth at 10 uM after 48 hrs by sulforhodamine B assay relative to control; settings: SNB-75, 48 h, read-out: Activity; summary of the method: as §1
HOP-92 = assay: Growth inhibition of human HOP92 cells incubated for 48 hrs by sulforhodamine B assay; settings: HOP-92, 48 h; for CC50: read-out: LC50 (the source's name); summary of the method: as §3
BT-549 = assay: Growth inhibition of human BT549 cells incubated for 48 hrs by sulforhodamine B assay; settings: BT-549, 48 h; for CC50: read-out: LC50 (the source's name); summary of the method: as §3
TK-10 = assay: Anticancer activity against human TK10 cells assessed as cell growth at 10 uM after 48 hrs by sulforhodamine B assay relative to control; settings: TK-10, 48 h, read-out: Activity; summary of the method: as §1
786-0 = assay: Anticancer activity against human 786-0 cells assessed as cell growth at 10 uM after 48 hrs by sulforhodamine B assay relative to control; settings: 786-0, 48 h, read-out: Activity; summary of the method: as §2
K562 = assay: Anticancer activity against human K562 cells assessed as cell growth at 10 uM after 48 hrs by sulforhodamine B assay relative to control; settings: K562, 48 h, read-out: Activity; summary of the method: as §2

Compound	growth at 10 µM (UACC-62)	growth at 10 µM (HL-60(TB))	growth at 10 µM (EKVX)	growth at 10 µM (LOX IMVI)	growth at 10 µM (SF-295)	growth at 10 µM (RPMI-8226)	growth at 10 µM (HOP-62)	growth at 10 µM (Malme-3M)	growth at 10 µM (HCT-116)	growth at 10 µM (A498)	growth at 10 µM (KM12)	growth at 10 µM (MOLT-4)	growth at 10 µM (Hs-578T [1])	growth at 10 µM (RXF 393)	growth at 10 µM (IGROV-1)	growth at 10 µM (OVCAR-4)	growth at 10 µM (M14)	growth at 10 µM (A549)	growth at 10 µM (OVCAR-5)	growth at 10 µM (NCI/ADR-RES)	further results
C=C1CC[C@@H]2[C@](C)(COC(C)=O)[C@H](OC(C)=O)CC[C@@]2(C)[C@H]1CC(Nc1ccc(S(=O)(=O)Nc2nccs2)cc1)C1=CCOC1=O (stereo partly specified)	21.2%	-20.9%	73.4%	-88.3%	73%	-13.3%	120%	0.4%	-30.4%	85%	-0.89%	-4.45%	51.9%	-50.6%	12.6%	38%	8.12%	43.7%	7.82%	9.2%	GI50 (Hs-578T [2]): 10.8 µM; LC50 (Hs-578T [2]): > 100 µM; TGI (Hs-578T [2]): 60.4 µM; growth at 10 µM (NCI-H23): 38.1%; growth at 10 µM (NCI-H322M): 59.9%; growth at 10 µM (SNB-75): 28.3%; GI50 (HOP-92): 12.4 µM; TGI (HOP-92): 25.3 µM; CC50 (HOP-92): 52 µM; GI50 (BT-549): 2.43 µM; TGI (BT-549): 6.5 µM; CC50 (BT-549): 23.1 µM; growth at 10 µM (TK-10): 55%; growth at 10 µM (786-0): 6.27%; growth at 10 µM (K562): 3.4%
C=C1CC[C@@H]2[C@](C)(COC(C)=O)[C@H](OC(C)=O)CC[C@@]2(C)[C@H]1CC(Nc1ccc(S(=O)(=O)Nc2nc(C)cc(C)n2)cc1)C1=CCOC1=O (stereo partly specified)	32.9%	21.7%	74.5%	-60.6%	97%	2.24%	103%	96.3%	39.2%	85.3%	64.7%	24.6%	99.8%	85.1%	81.5%	65%	63.8%	65.3%	103%	66.7%	growth at 10 µM (NCI-H23): 84.3%; growth at 10 µM (NCI-H322M): 97.2%; growth at 10 µM (SNB-75): 44.6%; growth at 10 µM (TK-10): 111%; growth at 10 µM (786-0): 103%; growth at 10 µM (K562): 19.1%
C=C1CC[C@@H]2[C@](C)(COC(C)=O)[C@H](OC(C)=O)CC[C@@]2(C)[C@H]1CC(Nc1ccc(S(=O)(=O)Nc2cc(C)on2)cc1)C1=CCOC1=O (stereo partly specified)	19.8%	-2.05%	82%	-72.7%	100%	-15.2%	60.2%	56.6%	-1.13%	98.6%	30.5%	-7.86%	89.5%	29.8%	62.6%	68.2%	29.9%	72.2%	52.2%	31.6%	GI50 (Hs-578T [2]): 3.92 µM; LC50 (Hs-578T [2]): > 100 µM; TGI (Hs-578T [2]): 26.7 µM; growth at 10 µM (NCI-H23): 71%; growth at 10 µM (NCI-H322M): 80.4%; growth at 10 µM (SNB-75): 59.4%; GI50 (HOP-92): 3.07 µM; TGI (HOP-92): 8 µM; CC50 (HOP-92): 28 µM; GI50 (BT-549): 1.79 µM; TGI (BT-549): 3.47 µM; CC50 (BT-549): 6.73 µM; growth at 10 µM (TK-10): 58.4%; growth at 10 µM (786-0): 89.8%; growth at 10 µM (K562): 9.67%
